# Measured values: ChEMBL document CHEMBL1132971, “New azolidinediones as inhibitors of protein tyrosine phosphatase 1B with antihyperglycemic properties” (J Med Chem, 2000)
# The source made the active and inactive calls. No cut-off for these calls is given here.
# Columns and labels:
# [1] = target: T1, Tyrosine-protein phosphatase non-receptor type 1 (Mus musculus) (UniProt P35821); assay: Ability to decrease plasma insulin levels in mouse at a dose 100 mg/kg/day; type: functional, organism-based
# T1 sequence (whole entry): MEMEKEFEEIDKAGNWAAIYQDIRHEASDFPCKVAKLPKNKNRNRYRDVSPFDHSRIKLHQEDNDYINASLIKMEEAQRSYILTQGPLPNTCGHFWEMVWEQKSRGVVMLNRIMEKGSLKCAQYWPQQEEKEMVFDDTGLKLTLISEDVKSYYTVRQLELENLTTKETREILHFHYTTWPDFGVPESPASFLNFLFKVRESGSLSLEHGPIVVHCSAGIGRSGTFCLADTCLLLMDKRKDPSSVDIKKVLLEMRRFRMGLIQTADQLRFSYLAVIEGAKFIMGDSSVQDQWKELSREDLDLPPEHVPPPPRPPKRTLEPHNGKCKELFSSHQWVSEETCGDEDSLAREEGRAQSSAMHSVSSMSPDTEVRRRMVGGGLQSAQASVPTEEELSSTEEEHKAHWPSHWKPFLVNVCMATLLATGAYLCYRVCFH
# How it was run: (§1)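 Diabetic db/db or ob/ob mice dosed orally once daily for 4 days. Plasma glucose and insulin reported as percent change from a vehicle-treated group. 4-6 mice per group. Significance set at p < 0.05 or p < 0.01 versus vehicle; NS means generally less than -15% change.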
# Mus musculus [2] = assay: Evaluated in vivo for their ability to decrease plasma glucose levels in diabetic C57BL/KsJ db/db mouse at a dose 100 mg/kg/day.; type: functional; how it was run: as §1
# [3] = target: T2, Tyrosine-protein phosphatase non-receptor type 1 (Rattus norvegicus, UniProt P20417); assay: Inhibition of PTPase activity using recombinant r-PTP1B and IR-triphosphopeptide as substrate; ND is no data.
# T2 sequence (P20417 whole entry): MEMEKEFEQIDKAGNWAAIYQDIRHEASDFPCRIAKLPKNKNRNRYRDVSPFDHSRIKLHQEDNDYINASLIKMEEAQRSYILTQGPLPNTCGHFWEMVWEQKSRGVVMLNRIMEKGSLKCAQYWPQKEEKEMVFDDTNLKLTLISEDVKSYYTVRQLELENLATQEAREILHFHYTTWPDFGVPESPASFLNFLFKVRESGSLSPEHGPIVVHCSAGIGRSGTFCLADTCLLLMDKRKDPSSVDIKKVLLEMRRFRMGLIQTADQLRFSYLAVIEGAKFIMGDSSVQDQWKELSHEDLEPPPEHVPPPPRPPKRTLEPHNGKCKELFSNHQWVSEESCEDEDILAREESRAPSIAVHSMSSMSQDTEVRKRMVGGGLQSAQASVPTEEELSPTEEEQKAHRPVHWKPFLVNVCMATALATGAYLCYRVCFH
# How it was run: (§2)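 Rat recombinant PTP1B in 33 mM TRIS-HCl, 2 mM EDTA, 50 mM β-mercaptoethanol, pH 7.4 (about 1000-2000 nmol/min/mg). Preincubated 10 min at 37 °C with or without compound in HEPES buffer pH 7.4. Released phosphate read by malachite green-ammonium molybdate at 650 nm against a phosphate standard. Quadruplicates. IC50 by four-parameter logistic fit.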
# [4] = target: T1, Tyrosine-protein phosphatase non-receptor type 1 (Mus musculus); assay: In vivo ability to decrease plasma glucose levels in diabetic C57BL/KsJ ob/ob mouse at a dose 100 mg/kg/day; type: functional, organism-based; how it was run: as §1
# [5] = target: T3, Tyrosine-protein phosphatase non-receptor type 1 (Rattus norvegicus) (UniProt P20417); assay: Inhibition of PTPase (PTP1B) activity in rat hepatic membrane at 50 uM concentration, using pNPP as the substrate; type: cell membranes; conditions: Liver
# T3 sequence (whole entry): T2 sequence (P20417 whole entry)
# How it was run: (§3)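 Liver membranes from male Sprague-Dawley rats (100-150 g), about 30 µg protein per well. Preincubated 10 min at 37 °C with compound in 1.25% DMSO in 50 mM HEPES pH 7.4. Then 6.33 mM pNPP for 30 min at 37 °C, stopped with NaOH. p-Nitrophenol read at 410 nm. Run in triplicate. Reported as percent of untreated control.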
# [6] = target: T2, Tyrosine-protein phosphatase non-receptor type 1; assay: Inhibition of PTPase activity using recombinant r-PTP1B as the enzyme and IR-triphosphopeptide as substrate; how it was run: as §2
# [7] = target: T4, Tyrosine-protein phosphatase non-receptor type 1 (Homo sapiens, UniProt P18031); assay: Concentration required to inhibit PTPase activity, recombinant Protein Tyrosine Phosphatase 1b as the enzyme; how it was run: as §2
# T4 sequence (P18031 whole entry): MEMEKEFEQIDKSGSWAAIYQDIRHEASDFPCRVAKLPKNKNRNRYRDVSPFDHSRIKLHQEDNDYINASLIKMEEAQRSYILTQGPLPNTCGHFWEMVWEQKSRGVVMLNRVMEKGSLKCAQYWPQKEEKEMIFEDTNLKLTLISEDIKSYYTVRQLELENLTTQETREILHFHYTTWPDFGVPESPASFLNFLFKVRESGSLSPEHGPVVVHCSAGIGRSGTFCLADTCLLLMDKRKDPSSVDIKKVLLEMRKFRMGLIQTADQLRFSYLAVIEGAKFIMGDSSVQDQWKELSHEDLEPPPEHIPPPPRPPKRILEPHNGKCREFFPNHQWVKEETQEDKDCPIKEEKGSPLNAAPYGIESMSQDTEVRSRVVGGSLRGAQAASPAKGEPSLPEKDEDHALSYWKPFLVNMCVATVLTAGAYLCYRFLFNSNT
# [8] = target: T3, Tyrosine-protein phosphatase non-receptor type 1 (Rattus norvegicus); assay: Inhibition of PTPase activity using recombinant r-PTP1B as the enzyme and IR-triphosphopeptide as substrate at 50 uM; how it was run: as §2
# [9] = target: T3, Tyrosine-protein phosphatase non-receptor type 1 (Rattus norvegicus); assay: Inhibition of Protein-tyrosine phosphatase 1B activity in rat hepatic membrane at a concentration of 50 uM using pNPP as the substrate; type: cell membranes; conditions: Liver; how it was run: as §3
# Mus musculus [10] = assay: Evaluated in vivo for their ability to decrease plasma glucose levels in diabetic C57BL/KsJ db/db mouse at a dose 100 mg/kg/day, *p indicates <0.05; type: functional
# How it was run: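 Mice dosed orally once daily for 4 days; plasma glucose and insulin measured and expressed as percent change versus a vehicle-treated group (mean ± SE, 4-6 mice/group). NS is generally less than -15% change. Significance is versus vehicle-treated mice.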
Decrease [1],Decrease [4],inhibition [5],IC50 [6],Compound,further results
Not significant,Not significant,23%,–,C/C(=C\CC1OC(=O)NC1=O)c1cccc(OCc2nc(-c3ccccc3)oc2C)c1 (centres undefined),Decrease (Mus musculus [2]): 18%; IC50 [3]: Not significant
–,–,–,1.3 µM,CCCCc1oc2ccccc2c1Cc1cccc(/C(C)=C/Cn2oc(=O)[nH]c2=O)c1,–
Not significant,Not significant,32%,19 µM,C/C(=C\Cn1oc(=O)[nH]c1=O)c1cccc(OCc2coc(-c3ccc(C(F)(F)F)cc3)n2)c1,–
Not significant,Not significant,38%,–,C/C(=C\C(C)n1oc(=O)[nH]c1=O)c1cccc(OCc2nc(-c3ccc(C(F)(F)F)cc3)oc2C)c1 (centres undefined),Decrease (Mus musculus [2]): 16%
–,–,29%,–,C/C(=C\Cc1nnn[nH]1)c1cccc(OCc2nc(-c3ccc(OC(F)(F)F)cc3)oc2C)c1,IC50 [7]: 13 µM
–,–,57%,–,CCCCCCCC/C(=C/Cn1oc(=O)n(CC(=O)O)c1=O)c1cccc(OCc2nc(-c3ccc(C(F)(F)F)cc3)oc2C)c1,IC50 [7]: 0.16 µM
–,–,24%,–,Cc1oc(-c2ccc(C(F)(F)F)cc2)nc1COc1cccc(/C(=C/Cn2oc(=O)n(CC(=O)O)c2=O)c2ccccc2)c1,IC50 [7]: 0.85 µM
–,–,14%,–,Cc1oc(-c2ccc(C(F)(F)F)cc2)nc1COc1ccc2oc(Cn3oc(=O)[nH]c3=O)cc2c1,IC50 [3]: Not significant
Not significant,Not significant,37%,–,C/C(=C\CC1OC(=O)NC1=O)c1cccc(OCc2nc(-c3ccc(OCC(F)(F)F)cc3)oc2C)c1 (centres undefined),Decrease (Mus musculus [2]): inactive; IC50 [3]: Not significant
–,–,20%,–,CC1(COc2ccc(CC3SC(=O)NC3=O)cc2)CCCCC1 (centres undefined) [CIGLITAZONE],Decrease (Mus musculus [2]): 32%
Not significant,Not significant,56%,–,COc1ccc(/C(=C\Cn2oc(=O)[nH]c2=O)c2cccc(OCc3nc(-c4ccc(C(F)(F)F)cc4)oc3C)c2)cc1,inhibition [8]: 34%
Not significant,Not significant,Not significant,43 µM,C/C(=C\Cn1oc(=O)[nH]c1=O)c1ccccc1OCc1nc(-c2ccc(C(F)(F)F)cc2)oc1C,–
–,–,17%,3 µM,C/C(=C\Cn1oc(=O)[nH]c1=O)c1cccc(OCc2noc(-c3ccccc3)n2)c1,–
–,–,–,–,C/C(=C\Cn1oc(=O)[nH]c1=O)c1cccc(OCc2nc(-c3ccccc3)oc2C)c1 (stereo in doubt; 49),inhibition [9]: 35%
Not significant,Not significant,52%,–,C/C(=C\Cn1oc(=O)[nH]c1=O)c1cccc(OCc2nc(-c3ccc(OCC(F)(F)F)cc3)oc2C)c1,Decrease (Mus musculus [10]): 44%; IC50 [3]: Not significant
–,–,–,4.1 µM,C/C(=C\Cn1oc(=O)[nH]c1=O)c1cccc(OCc2cc(C(F)(F)F)cc(C(F)(F)F)c2)c1,–

Decrease [1],Decrease [4],inhibition [5],IC50 [6],Compound,further results
Not significant,Not significant,66%,–,Cc1oc(-c2ccc(C(F)(F)F)cc2)nc1COc1cccc(/C(=C/Cn2oc(=O)[nH]c2=O)C2CCCCC2)c1,inhibition [8]: 49%
–,–,64%,12 µM,C/C(=C\Cn1oc(=O)[nH]c1=O)c1cccc(COc2cc(C(F)(F)F)cc(C(F)(F)F)c2)c1,–
–,–,62%,13 µM,CCCC/C(=C\Cn1oc(=O)[nH]c1=O)c1cccc(Oc2ccc(C)cc2)c1,–
–,–,63%,2 µM,CCCC/C(=C\Cn1oc(=O)[nH]c1=O)c1cccc(Oc2ccccc2)c1,–
–,–,–,–,C/C(=C\Cn1oc(=O)[nH]c1=O)c1cccc(OCc2nc(-c3ccccc3)oc2C)c1 (stereo in doubt; 67),inhibition [9]: 25%
–,–,20%,16 µM,C/C(=C\Cn1oc(=O)[nH]c1=O)c1cccc(OCc2ccc3c(Cl)cccc3c2)c1,–
Not significant,Not significant,33%,–,Cc1oc(-c2ccc(Cl)cc2)nc1COc1cccc(/C=C/C(C)n2oc(=O)[nH]c2=O)c1 (centres undefined),Decrease (Mus musculus [2]): 20%; IC50 [3]: Not significant
–,–,64%,–,CCCCCCCCC(=CCn1oc(=O)n(CC(=O)O)c1=O)c1cccc(OCc2nc(-c3ccc(C(F)(F)F)cc3)oc2C)c1,IC50 [7]: 0.12 µM
Not significant,Not significant,–,13 µM,C/C(=C\CN1CC(=O)NC1=O)c1cccc(OCc2nc(-c3ccc(C(F)(F)F)cc3)oc2C)c1,–
–,–,63%,–,CCCC/C(=C\Cn1oc(=O)n(CC(=O)O)c1=O)c1cccc(Oc2cc(Cl)cc(Cl)c2)c1,IC50 [7]: 1.3 µM
Not significant,Not significant,45%,24 µM,C/C(=C\Cn1oc(=O)[nH]c1=O)c1cccc(OCCc2nc(-c3ccccc3)oc2C)c1,Decrease (Mus musculus [2]): 38%
–,–,62%,10 µM,CCCC/C(=C\Cn1oc(=O)[nH]c1=O)c1cccc(Oc2ccc(OC)cc2)c1,–
–,–,49%,–,COc1cc(OCc2nc(-c3ccc(C(F)(F)F)cc3)oc2C)cc(/C(C)=C/Cn2oc(=O)[nH]c2=O)c1,inhibition [8]: 12%
Not significant,Not significant,51%,–,Cc1oc(-c2ccc(C(F)(F)F)cc2)nc1COc1cccc(C2(C)CC2Cn2oc(=O)[nH]c2=O)c1 (centres undefined),inhibition [8]: 1%
Not significant,Not significant,23%,–,Cc1oc(-c2ccccc2)nc1COc1cccc(C#CC(C)n2oc(=O)[nH]c2=O)c1 (centres undefined),–
–,–,31%,–,Cc1oc(-c2ccc(C(F)(F)F)cc2)nc1COc1ccc2c(c1)C=C/C2=C\Cn1oc(=O)[nH]c1=O,inhibition [8]: 83%

Compound,Decrease [1],Decrease [4],inhibition [5],IC50 [6],further results
C/C(=C\Cn1oc(=O)[nH]c1=O)c1ccc2oc(Cc3nc(-c4ccc(C(F)(F)F)cc4)oc3C)cc2c1,–,–,57%,–,Decrease (Mus musculus [10]): 31%; inhibition [8]: 53%
Cc1oc(-c2ccc(C(F)(F)F)cc2)nc1COc1cccc(CCCn2oc(=O)[nH]c2=O)c1,Not significant,Not significant,54%,–,Decrease (Mus musculus [10]): 21%; inhibition [8]: 4.3%
C/C(Cn1oc(=O)[nH]c1=O)=C(/C)c1cccc(OCc2nc(-c3ccc(C(F)(F)F)cc3)oc2C)c1,–,–,47%,–,Decrease (Mus musculus [2]): 20%
